From ChEMBL document CHEMBL1124180, “Asymmetric synthesis and properties of the enantiomers of the antibacterial agent 7-(3-aminopyrrolidin-1-yl)-1-(2,4-difluorophenyl)-1,4-dihydro-6- fluoro-4-oxo-1,8-naphthyridine-3-carboxylic acid hydrochloride” (J Med Chem, 1988)
≈ marks a conversion by molar mass, not a printed value.

Tests used:
Phocaeicola vulgatus [1] = experiment: In vitro activity against Bacteroides vulgatus(792); format: functional
Method in brief: (§1)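 MIC determined under anaerobic conditions on Wilkins-Chalgren agar.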

Finegoldia magna = experiment: In vitro activity against Peptococcus magnus (ATCC 29328); format: functional; method in brief: as §1
Mus musculus [2] = experiment: In vivo activity against Pseudomonas aeruginosa A5007 (100X LD50), administered po( each compound tested at 3 doses with 10 animals); format: functional
Method in brief: (§2)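 Mice were challenged intraperitoneally with the organism. The compound was given orally as a total dose split into equal portions at 1 and 5 h post-infection. Three doses were used, with 10 animals per dose.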

Hoylesella loescheii = experiment: In vitro activity against Bacteroides loescheii (ATCC 15930).; format: functional; method in brief: as §1
Phocaeicola vulgatus [3] = experiment: In vitro activity against Bacteroides vulgatus(SFBC 2375); format: functional; method in brief: as §1
Cutibacterium acnes = experiment: In vitro activity against Propionibacterium acnes (132); format: functional; method in brief: as §1
Fusobacterium = experiment: In vitro activity against Fusobacterium sp.(GS-10); format: functional; method in brief: as §1
Prevotella bivia [4] = experiment: In vitro activity against t Bacteroides bivius(B 6140); format: functional
Method in brief: (§3)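 Anaerobic MICs measured by agar dilution on Wilkins-Chalgren agar.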

[5] = test system: Peptoniphilus asaccharolyticus; experiment: In vitro activity against Peptococcus asaccharolyticus (ATCC 14963).; format: functional; method in brief: as §1
Mus musculus [6] = experiment: In vivo activity against Escherichia coli Juhl(100X LD50), when administered po( each compound tested at 3 doses with 10 animals); format: functional; method in brief: as §2
[7] = test system: Peptostreptococcus anaerobius; experiment: In vitro activity against Peptostreptococcus anaerobius (ATCC 27337); format: functional; method in brief: as §1
Veillonella parvula = experiment: In vitro activity against Veillonella parvula (ATCC 10790); format: functional; method in brief: as §3
Mus musculus [8] = experiment: In vivo activity against Escherichia coli Juhl(100X LD50), when administered sc( each compound tested at 3 doses with 10 animals); format: functional
Method in brief: (§4)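 Mice were challenged intraperitoneally with the organism. The compound was given subcutaneously as a total dose split into equal portions at 1 and 5 h post-infection. Three doses were used, with 10 animals per dose.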

Peptostreptococcus = experiment: In vitro activity against Peptostreptococcus sp.(TB-11); format: functional
Method in brief: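 MIC for anaerobic bacteria, measured on Wilkins-Chalgren agar.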

Prevotella disiens = experiment: In vitro activity against Bacteroides disiens (ATCC 29426); format: functional; method in brief: as §1
Fusobacterium nucleatum = experiment: In vitro activity against Fusobacterium nucleatum (ATCC 25586); format: functional; method in brief: as §1
Mus musculus [9] = experiment: In vivo activity against Pseudomonas aeruginosa A5007 (100X LD50), administered sc ( each compound tested at 3 doses with 10 animals); format: functional; method in brief: as §4
Bacteroides fragilis [10] = experiment: In vitro activity against Bacteroides fragilis (784); format: functional; method in brief: as §1
Bacteroides fragilis [11] = experiment: In vitro activity against Bacteroides fragilis (SFM2929-1); format: functional; method in brief: as §1
[12] = test system: Prevotella melaninogenica; experiment: In vitro activity against Bacteroides melaninogenicus (ATCC 25845).; format: functional; method in brief: as §1
[13] = test system: Bacteroides thetaiotaomicron; experiment: microbe, parasite or virus in culture; settings: ATCC 29741
Bacteroides fragilis [14] = experiment: In vitro activity against Bacteroides fragilis (SFM2975-7); format: functional; method in brief: as §1
Parvimonas micra [15] = experiment: In vitro activity against Peptostreptococcus micros (ATCC 33270); format: functional; method in brief: as §1
Bacteroides fragilis [16] = experiment: In vitro activity against Bacteroides fragilis (SFM2906A); format: functional; method in brief: as §1
Bacteroides fragilis [17] = experiment: In vitro activity against Bacteroides fragilis (UC-2); format: functional; method in brief: as §1
Bacteroides fragilis [18] = experiment: In vitro activity against Bacteroides fragilis (105AT25285); format: functional; method in brief: as §1
[19] = test system: Bacteroides thetaiotaomicron; experiment: In vitro activity against Bacteroides thetaiotaomicron (106); format: functional; method in brief: as §1
Prevotella bivia [20] = experiment: In vitro activity against Bacteroides bivius(B 6140); format: functional; method in brief: as §1
Clostridioides difficile [21] = experiment: In vitro activity against Clostridium difficile (ATCC 17857); format: functional
Clostridioides difficile [22] = experiment: In vitro activity against Clostridium difficile (ATCC 9689); format: functional
Thomasclavelia ramosa = experiment: In vitro activity against Clostridium ramosum (7); format: functional; method in brief: as §1
Clostridium perfringens [23] = experiment: In vitro activity against Clostridium perfringens (104AT13124); format: functional
[24] = test system: Bacteroides thetaiotaomicron; experiment: In vitro activity against thetaiotaomicron (ATCC 29741); format: functional; method in brief: as §3
Parvimonas micra [25] = experiment: In vitro activity against Peptostreptococcus micros (ATCC 33270).; format: functional; method in brief: as §1
Clostridium perfringens [26] = experiment: In vitro activity against Clostridium perfringens (SFBC 2026); format: functional
[27] = test system: Bacteroides thetaiotaomicron; experiment: In vitro activity against Bacteroides thetaiotaomicron (SFM2975-2); format: functional; method in brief: as §1
[28] = test system: Bacteroides thetaiotaomicron; experiment: In vitro activity against Bacteroides thetaiotaomicron (ATCC 29742); format: functional; method in brief: as §1

Compound | MIC (Phocaeicola vulgatus [1]) [µg/mL] | MIC (Finegoldia magna) [µg/mL] | MIC (Hoylesella loescheii) [µg/mL] | MIC (Phocaeicola vulgatus [3]) [µg/mL] | MIC [5] [µg/mL] | MIC (Veillonella parvula) [µg/mL] | MIC (Peptostreptococcus) [µg/mL] | MIC (Prevotella disiens) [µg/mL] | MIC (Fusobacterium nucleatum) [µg/mL] | MIC (Bacteroides fragilis [10]) [µg/mL] | MIC [12] [µg/mL] | MIC (Bacteroides fragilis [14]) [µg/mL] | MIC (Bacteroides fragilis [16]) [µg/mL] | MIC (Bacteroides fragilis [17]) [µg/mL] | MIC (Bacteroides fragilis [18]) [µg/mL] | further results
O=C(O)c1cn(C2CC2)c2cc(N3CCNCC3)c(F)cc2c1=O [CIPROFLOXACIN] | 8 (≈ 24.1 µM) | 0.25 (≈ 0.754 µM) | 8 (≈ 24.1 µM) | 8 (≈ 24.1 µM) | 2 (≈ 6.04 µM) | 0.25 (≈ 0.754 µM) | 2 (≈ 6.04 µM) | 2 (≈ 6.04 µM) | 4 (≈ 12.1 µM) | 4 (≈ 12.1 µM) | 2 (≈ 6.04 µM) | 8 (≈ 24.1 µM) | 4 (≈ 12.1 µM) | 4 (≈ 12.1 µM) | 4 (≈ 12.1 µM) | ED50 (Mus musculus [2]): 15.1 mg/kg; MIC (Cutibacterium acnes): 2 µg/mL (≈ 6.04 µM); MIC (Fusobacterium): 4 µg/mL (≈ 12.1 µM); MIC (Prevotella bivia [4]): 2 µg/mL (≈ 6.04 µM); ED50 (Mus musculus [6]): 1.3 mg/kg; MIC [7]: 2 µg/mL (≈ 6.04 µM); ED50 (Mus musculus [8]): 0.3 mg/kg; ED50 (Mus musculus [9]): 4.1 mg/kg; MIC (Bacteroides fragilis [11]): 8 µg/mL (≈ 24.1 µM); MIC [13]: 32 µg/mL (≈ 96.6 µM); MIC (Parvimonas micra [15]): 0.5 µg/mL (≈ 1.51 µM)
CCC[C@@H]1C[C@@H](C(=O)N[C@@H]([C@H]2O[C@H](SC)[C@H](O)[C@@H](O)[C@H]2O)[C@H](C)Cl)N(C)C1 [CLINDAMYCIN] | < 0.015 | 1 (≈ 2.35 µM) | 0.5 (≈ 1.18 µM) | < 0.015 | 0.06 (≈ 0.141 µM) | 0.06 (≈ 0.141 µM) | 0.06 (≈ 0.141 µM) | < 0.015 | 0.25 (≈ 0.588 µM) | 1 (≈ 2.35 µM) | 0.03 (≈ 0.0706 µM) | 2 (≈ 4.71 µM) | 0.5 (≈ 1.18 µM) | 0.5 (≈ 1.18 µM) | 2 (≈ 4.71 µM) | MIC [19]: 4 µg/mL (≈ 9.41 µM); MIC (Prevotella bivia [20]): < 0.015 µg/mL; MIC (Clostridioides difficile [21]): 8 µg/mL (≈ 18.8 µM); MIC (Clostridioides difficile [22]): 4 µg/mL (≈ 9.41 µM); MIC (Thomasclavelia ramosa): 1 µg/mL (≈ 2.35 µM); MIC (Clostridium perfringens [23]): 0.03 µg/mL (≈ 0.0706 µM); MIC [24]: 8 µg/mL (≈ 18.8 µM); MIC (Parvimonas micra [25]): 0.06 µg/mL (≈ 0.141 µM); MIC (Clostridium perfringens [26]): 0.25 µg/mL (≈ 0.588 µM); MIC [27]: 0.5 µg/mL (≈ 1.18 µM); MIC [28]: 4 µg/mL (≈ 9.41 µM)
